Activity calls are given as the source filed them. The rule behind the calls is not given here.
Assays:
[1] = Cytotoxicity in mouse parental BA/F3 cells incubated for 72 hrs by MTS assay; format: cell-based, BaF3
[2] = Volume of distribution at steady state in dog […] at 1 umol/kg, iv; format: ADME, organism-based, Canis lupus familiaris; settings: in vivo, read-out: Vdss
[3] = Half life in CD1 mouse at 21 umol/kg, po; format: ADME, organism-based; settings: in vivo
Procedure, shortened: (§1)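 PK was run in CD1 mice with an iv dose of 10 μMol/kg and an oral dose of 21 μMol/kg. Cl, Vdss, t1/2 and F% were derived.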

BaF3 [4] = experiment: Antitumor activity against mouse BA/F3 cells expressing Kit exon 11 deletion (557 to 558 residues) and D816H mutant (unknown origin) allografted in CB17 SCID mouse assessed as inhibition of tumor growth at 2 mg/kg, po bid measured on last day of dosing; format: functional; settings: read-out: TGI
Procedure, shortened: (§2)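 Ba/F3 cells bearing the KIT exon 11 del/D816H or exon 11 del/V654A mutation were grown as allografts in mice. Compounds were given p.o. once (QD) or twice daily (BD), and vehicle was given BD p.o. Tumor growth inhibition and regression (%) were taken on the last day of dosing. p-values were calculated relative to vehicle.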

[5] = Half life in Han Wistar rat at […], po; format: ADME, organism-based; settings: in vivo
[6] = Protein binding in mouse plasma assessed as unbound fraction level; format: ADME, cell-free
BaF3 [7] = experiment: Antitumor activity against mouse BA/F3 cells expressing Kit exon 11 deletion (557 to 558 residues) and V654 mutant (unknown origin) allografted in CB17 SCID mouse assessed as inhibition of tumor growth at 2 mg/kg, po bid measured on last day of dosing; format: functional; settings: read-out: TGI; procedure, shortened: as §2
[8] = Protein binding in rat plasma assessed as unbound fraction level; format: ADME, cell-free
[9] = Intrinsic clearance in mouse hepatocytes assessed per million cells; format: ADME, cell-based, Hepatocyte; settings: read-out: CLH
[10] = molecular target: Mast/stem cell growth factor receptor Kit (Homo sapiens) (UniProt P10721)
[11] = Protein binding in human plasma assessed as unbound fraction level; format: ADME, cell-free
[12] = tested on: Mast/stem cell growth factor receptor Kit (Homo sapiens), P10721 [V560D,V654A]
[13] = Clearance in Han Wistar rat at 1 umol/kg, iv; format: ADME, organism-based; settings: in vivo
Procedure, shortened: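 PK was run in Han Wistar rats with an iv dose of 1 μMol/kg and an oral dose of 2.1 μMol/kg. Cl, Vdss, t1/2 and F% were derived.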

[14] = molecular target: Mast/stem cell growth factor receptor Kit (Homo sapiens) (UniProt P10721); remark: listed apart in the source
BaF3 [15] = experiment: Antitumor activity against mouse BA/F3 cells expressing Kit exon 11 deletion (557 to 558 residues) and V654 mutant (unknown origin) allografted in CB17 SCID mouse assessed as tumor regression at 20 mg/kg, po bid measured on last day of dosing; format: functional; procedure, shortened: as §2
[16] = Volume of distribution at steady state in CD1 mouse at 10 umol/kg, iv; format: ADME, organism-based; settings: in vivo, read-out: Vdss
Procedure, shortened: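 PK in CD1 mice given an iv dose of 10 μMol/kg, alongside a separate oral dose of 21 μMol/kg. Clearance, Vdss, half-life and oral bioavailability were derived from these profiles.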

[17] = molecular target: Mast/stem cell growth factor receptor Kit (Homo sapiens) (UniProt P10721); remark: listed apart in the source
[18] = tested on: Mast/stem cell growth factor receptor Kit (Homo sapiens), P10721 [UNDEFINED MUTATION]
Mus musculus [19] = experiment: Inhibition of Kit exon 11 deletion (557 to 558 residues) and D816H mutant phosphorylation (unknown origin) transfected in mouse BA/F3 cells allografted in CB17 SCID mouse at 20 mg/kg, po administered as single dose measured after 24 hrs; format: functional, organism-based
Procedure, shortened: (§3)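 A single 20 mg/kg p.o. dose was given to mice carrying exon 11 del/D816H Ba/F3 allografts. Tumor pKIT, pERK and pAKT were measured over a timecourse, with free compound cover tracked in the same study.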

[20] = tested on: Mast/stem cell growth factor receptor Kit (Homo sapiens), P10721 [UNDEFINED MUTATION]; remark: listed apart in the source
[21] = Intrinsic clearance in human hepatocytes assessed per million cells; format: ADME, cell-based, Hepatocyte; settings: read-out: CLH
[22] = Efflux ratio in human Caco2 cells at 10 uM at pH 6.5; settings: Caco-2, pH 6.5
[23] = Clearance in dog rat at 1 umol/kg, iv; format: ADME, organism-based, Canis lupus familiaris; settings: in vivo
BaF3 [24] = experiment: Antitumor activity against mouse BA/F3 cells expressing Kit exon 11 deletion (557 to 558 residues) and D816H mutant (unknown origin) allografted in CB17 SCID mouse assessed as tumor regression at 2 mg/kg, po bid measured on last day of dosing; format: functional; procedure, shortened: as §2
BaF3 [25] = experiment: Antitumor activity against mouse BA/F3 cells expressing Kit exon 11 deletion (557 to 558 residues) and D816H mutant (unknown origin) allografted in CB17 SCID mouse assessed as tumor regression at 20 mg/kg, po bid measured on last day of dosing; format: functional; procedure, shortened: as §2
[26] = Lipophilicity, log D of the compound at pH 7.4; format: physicochemical; settings: buffer
[27] = Half life in dog rat at […], po; format: ADME, organism-based, Canis lupus familiaris; settings: in vivo
BaF3 [28] = experiment: Antitumor activity against mouse BA/F3 cells expressing Kit exon 11 deletion (557 to 558 residues) and V654 mutant (unknown origin) allografted in CB17 SCID mouse assessed as inhibition of tumor growth at 20 mg/kg, po bid measured on last day of dosing; format: functional; settings: read-out: TGI; procedure, shortened: as §2
BaF3 [29] = experiment: Antitumor activity against mouse BA/F3 cells expressing Kit exon 11 deletion (557 to 558 residues) and D816H mutant (unknown origin) allografted in CB17 SCID mouse assessed as inhibition of tumor growth at 20 mg/kg, po bid measured on last day of dosing; format: functional; settings: read-out: TGI; procedure, shortened: as §2
[30] = Volume of distribution at steady state in Han Wistar rat at 1 umol/kg, iv; format: ADME, organism-based; settings: in vivo, read-out: Vdss
Procedure, shortened: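 Han Wistar rat PK study using an iv dose of 1 μMol/kg and an oral dose of 2.1 μMol/kg. Clearance, Vdss, t1/2 and F% were derived.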

[31] = tested on: Mast/stem cell growth factor receptor Kit (Homo sapiens), P10721 [UNDEFINED MUTATION]; remark: listed apart in the source
[32] = tested on: Mast/stem cell growth factor receptor Kit (Homo sapiens), P10721 [UNDEFINED MUTATION]; remark: listed apart in the source
Mus musculus [33] = experiment: Inhibition of Kit exon 11 deletion (557 to 558 residues) and D816H mutant (unknown origin) transfected in mouse BA/F3 cells allografted in CB17 SCID mouse assessed as reduction in ERK phosphorylation at 20 mg/kg, po administered as single dose measured after 24 hrs; format: functional, organism-based; procedure, shortened: as §3
Mus musculus [34] = experiment: Inhibition of Kit exon 11 deletion (557 to 558 residues) and D816H mutant phosphorylation (unknown origin) transfected in mouse BA/F3 cells allografted in CB17 SCID mouse at 20 mg/kg, po administered as single dose measured after 8 hrs; format: functional, organism-based; procedure, shortened: as §3
[35] = Oral bioavailability in CD1 mouse at 21 umol/kg; format: ADME, organism-based; settings: in vivo; procedure, shortened: as §1

Mast/stem cell growth factor receptor Kit (Homo sapiens), P10721 [UNDEFINED MUTATION], sequence (P10721 whole entry, looked up, stated change not applied, the tested form may be a part): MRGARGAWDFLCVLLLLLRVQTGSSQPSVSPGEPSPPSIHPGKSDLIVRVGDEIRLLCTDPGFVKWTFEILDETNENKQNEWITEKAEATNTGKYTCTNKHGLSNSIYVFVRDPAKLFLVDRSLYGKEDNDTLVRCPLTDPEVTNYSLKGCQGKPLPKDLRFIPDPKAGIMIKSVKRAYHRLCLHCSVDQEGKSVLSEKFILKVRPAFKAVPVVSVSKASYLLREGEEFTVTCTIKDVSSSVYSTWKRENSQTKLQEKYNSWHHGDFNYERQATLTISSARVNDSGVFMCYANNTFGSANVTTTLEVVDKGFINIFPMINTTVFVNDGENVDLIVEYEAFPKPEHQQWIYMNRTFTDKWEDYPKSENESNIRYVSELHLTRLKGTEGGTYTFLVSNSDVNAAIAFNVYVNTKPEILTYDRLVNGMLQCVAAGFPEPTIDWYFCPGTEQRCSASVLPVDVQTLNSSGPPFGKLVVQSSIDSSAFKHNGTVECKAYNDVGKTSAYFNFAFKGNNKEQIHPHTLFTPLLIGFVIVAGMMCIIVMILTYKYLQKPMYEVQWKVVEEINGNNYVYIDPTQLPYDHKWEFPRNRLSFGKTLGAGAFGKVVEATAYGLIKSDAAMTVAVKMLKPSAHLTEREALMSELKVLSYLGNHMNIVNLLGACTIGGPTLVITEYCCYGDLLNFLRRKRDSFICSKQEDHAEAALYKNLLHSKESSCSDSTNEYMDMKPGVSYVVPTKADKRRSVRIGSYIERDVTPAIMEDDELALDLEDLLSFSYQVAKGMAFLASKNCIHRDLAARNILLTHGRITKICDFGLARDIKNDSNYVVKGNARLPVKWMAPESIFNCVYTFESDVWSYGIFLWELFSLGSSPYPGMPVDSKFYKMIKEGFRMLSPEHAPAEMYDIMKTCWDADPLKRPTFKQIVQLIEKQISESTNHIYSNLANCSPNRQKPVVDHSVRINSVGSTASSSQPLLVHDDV
Mast/stem cell growth factor receptor Kit (Homo sapiens), sequence (P10721 whole entry, the tested form may be a part): as the sequence (P10721 whole entry, looked up, stated change not applied, the tested form may be a part) above
Mast/stem cell growth factor receptor Kit (Homo sapiens), P10721 [V560D,V654A], sequence (P10721 whole entry V560D/V654A): as the sequence (P10721 whole entry, looked up, stated change not applied, the tested form may be a part) above, with V560D, V654A counted along it

COCCOc1cc(F)c2c(Nc3ccc(NC(=O)Cn4cc(C(C)C)nn4)cc3)ncnc2c1
GI50 at 72 h [1]: > 10000 nM | Vd [2]: 0.3 L/kg | half-life [3]: 2 h | inhibition in vivo at 2 mg/kg (BaF3 [4]): 5% | half-life [5]: 3 h | fraction unbound [6]: 0.049 | inhibition in vivo at 2 mg/kg (BaF3 [7]): > 100% | fraction unbound [8]: 0.022 | hepatocyte CLint [9]: 5 µL/min/1e6 cells | GI50 [10]: 2 nM | fraction unbound [11]: 0.035 | GI50 [12]: 7 nM | clearance [13]: 8 mL/min/kg | GI50 [14]: 51 nM | Activity (BaF3 [15]): 85% | Vd [16]: 0.7 L/kg | GI50 [17]: 8 nM | GI50 [18]: 3 nM | inhibition (Mus musculus [19]): Active | GI50 [20]: 3 nM | hepatocyte CLint [21]: < 1 µL/min/1e6 cells | efflux ratio at 10 µM [22]: 2.6 | clearance [23]: 2 mL/min/kg | Activity (BaF3 [24]): 0% | Activity (BaF3 [25]): 75% | logD [26]: 3 | half-life [27]: 4 h | inhibition in vivo at 20 mg/kg (BaF3 [28]): > 100% | inhibition in vivo at 20 mg/kg (BaF3 [29]): > 100% | Vd [30]: 0.6 L/kg | GI50 [31]: 16 nM | GI50 [32]: 4 nM | inhibition (Mus musculus [33]): Active | inhibition (Mus musculus [34]): Active | bioavailability [35]: 100%
